Laboratory results as given in ChEMBL document CHEMBL1134626, “Synthesis of potent C(2)-symmetric, diol-based hiv-1 protease inhibitors. Investigation of thioalkyl and thioaryl P1/P1' substituents” (J Med Chem, 2001).

How the values were obtained:
[1] = tested on: Human immunodeficiency virus 1; assay: In Vitro anti HIV activity was evaluated in HIV cytopathic assay in MT-4 cells; type: functional; conditions: Human immunodeficiency virus 1, MT4; read-out: ED50 (the source's name)
Outline: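 HIV cytopathic assay in MT-4 cells; protection quantified with vital dye XTT; ED50 calculated from percent cytoprotection per compound.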

[2] = target: Human immunodeficiency virus type 1 protease (Human immunodeficiency virus 1, UniProt Q72874); assay: Inhibitory activity against HIV protease expressed in Escherichia coli
Outline: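 HIV-1 protease cloned and heterologously expressed in E. coli; Ki determined by fluorometric enzyme assay.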

[3] = Dissociation constant was measured; type: physicochemical
[4] = tested on: Human immunodeficiency virus 1; assay: Compound was evaluated for Antiviral activity against HIV-1; type: functional; conditions: read-out: ED50 (the source's name)
Outline: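 HIV cytopathic assay in MT-4 cells; cell protection read out with the vital dye XTT. ED50 taken as the 50% inhibitory concentration, calculated from percent cytoprotection for each compound.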

| SMILES | EC50 [1] [µM] | Ki [2] [µM] | pKa [3] | EC50 [4] [µM] |
| --- | --- | --- | --- | --- |
| CNC(=O)[C@@H](NC(=O)[C@H](OCc1ccccc1)[C@H](O)[C@@H](O)[C@@H](OCc1ccccc1)C(=O)N[C@H](C(=O)NC)C(C)C)C(C)C | 1.3 |  |  |  |
| C=CCS[C@@H](C(=O)NC1c2ccccc2C[C@H]1O)[C@H](O)[C@@H](O)[C@@H](SCC=C)C(=O)N[C@H]1c2ccccc2C[C@H]1O (stereo not given in full) | > 10 | 0.016 | 9.8 |  |
| CNC(=O)[C@@H](NC(=O)[C@H](Sc1ccccc1)[C@H](O)[C@@H](O)[C@@H](Sc1ccccc1)C(=O)N[C@H](C(=O)NC)C(C)C)C(C)C | 6.3 | 0.0018 | 6.6 |  |
| CNC(=O)[C@@H](NC(=O)[C@H](Sc1ccccc1F)[C@H](O)[C@@H](O)[C@@H](Sc1ccccc1F)C(=O)N[C@H](C(=O)NC)C(C)C)C(C)C | 3.6 | 0.00057 | 6 |  |
| O=C(NC1c2ccccc2C[C@H]1O)[C@H](OCc1ccccc1)[C@H](O)[C@@H](O)[C@@H](OCc1ccccc1)C(=O)N[C@H]1c2ccccc2C[C@H]1O (stereo not given in full) | 0.096 |  |  |  |
| O=C(NC1c2ccccc2C[C@H]1O)[C@H](SCc1ccccc1)[C@H](O)[C@@H](O)[C@@H](SCc1ccccc1)C(=O)N[C@H]1c2ccccc2C[C@H]1O (stereo not given in full) | 1.1 | 0.0028 | 9.7 |  |
| O=C(NC1c2ccccc2C[C@H]1O)[C@H](Sc1cccs1)[C@H](O)[C@@H](O)[C@@H](Sc1cccs1)C(=O)N[C@H]1c2ccccc2C[C@H]1O (stereo not given in full) | 0.027 | 0.0005 | 6.4 |  |
| CNC(=O)[C@@H](NC(=O)[C@H](Sc1cccs1)[C@H](O)[C@@H](O)[C@@H](Sc1cccs1)C(=O)N[C@H](C(=O)NC)C(C)C)C(C)C | 4.2 | 0.001 | 6.4 |  |
| O=C(NC1c2ccccc2C[C@H]1O)[C@H](Sc1ccccc1F)[C@H](O)[C@@H](O)[C@@H](Sc1ccccc1F)C(=O)N[C@H]1c2ccccc2C[C@H]1O (stereo not given in full) | 0.11 | 0.0023 | 6 |  |
| O=C(NC1c2ccccc2C[C@H]1O)[C@H](Sc1ccccc1)[C@H](O)[C@@H](O)[C@@H](Sc1ccccc1)C(=O)N[C@H]1c2ccccc2C[C@H]1O (stereo not given in full) | 0.26 | 0.0018 | 6.6 |  |
| O=C(NC1c2ccccc2C[C@H]1O)[C@H](SCc1ccccc1F)[C@H](O)[C@@H](O)[C@@H](SCc1ccccc1F)C(=O)N[C@H]1c2ccccc2C[C@H]1O (stereo not given in full) | 0.21 | 0.0043 | 9.2 |  |
| O=C(NC1c2ccccc2C[C@H]1O)[C@H](Sc1ccccn1)[C@H](O)[C@@H](O)[C@@H](Sc1ccccn1)C(=O)N[C@H]1c2ccccc2C[C@H]1O (stereo not given in full) | > 10 | 0.285 | 9.6 |  |
| CC(C)(C)NC(=O)[C@@H]1CN(Cc2cccnc2)CCN1C[C@@H](O)C[C@@H](Cc1ccccc1)C(=O)N[C@H]1c2ccccc2C[C@H]1O [INDINAVIR] |  |  |  | 0.073 |
| Cc1c(O)cccc1C(=O)N[C@@H](CSc1ccccc1)[C@H](O)CN1C[C@H]2CCCC[C@H]2C[C@H]1C(=O)NC(C)(C)C [NELFINAVIR] |  |  |  | 0.056 |
| CC(C)c1nc(CN(C)C(=O)N[C@H](C(=O)N[C@@H](Cc2ccccc2)C[C@H](O)[C@H](Cc2ccccc2)NC(=O)OCc2cncs2)C(C)C)cs1 [RITONAVIR] |  |  |  | 0.055 |
